The source made the active and inactive calls. No cut-off for these calls is given here.

Drawing on ChEMBL document CHEMBL3244233, “Synthesis and biological activities of some N6- and N9-carbamoyladenines and related ribonucleosides” (1977), this text covers viability, inhibition of growth and Activity for 14 compounds.

Common to all, as to format: functional
A short description of test [1]: Growth inhibition of human Nc37 cells assessed as viable cells at 10^-4 M after 72 hrs relative to control. Particulars: NC-37, 72 h, read-out: Activity. In short, it runs like this:
(§1)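 Nc 37 cells come from a normal human buffy coat, RPMI 6410 from the buffy coat of a myeloblastic leukemia patient, and L1210 is mouse leukemia. Cells were grown in RPMI 1640 with 10% fetal calf serum and exposed to compound at 10^-4 M in medium containing 0.5% Me2SO for 72 h. Viable cell number is expressed as percent of 0.5% Me2SO controls and scored as ++ 30-60%, + 60-80%, ± 80-90%, NA 90-110%.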

Test [2] deals with L1210. Briefly: Growth inhibition of mouse L1210 cells at 10^-4 M after 72 hrs relative to control. Particulars: L1210, 72 h, read-out: GI. In short, it runs like this: as §1
The test system of test [3] is L1210. Briefly: Growth inhibition of mouse L1210 cells assessed as viable cells at 10^-4 M after 72 hrs relative to control. Particulars: L1210, 72 h, read-out: Activity. In short, it runs like this: as §1
The nature of test [4]: Growth inhibition of human RPMI6410 cells assessed as viable cells at 10^-4 M after 72 hrs relative to control. Conditions: RPMI 6410, 72 h, read-out: Activity. In short, it runs like this: as §1
A short description of test [5]: Growth inhibition of human Nc37 cells assessed as viable cells at 10^-5 M after 72 hrs relative to control. Conditions: NC-37, 72 h, read-out: Activity.
The nature of test [6]: Growth inhibition of human RPMI6410 cells assessed as viable cells at 10^-5 M after 72 hrs relative to control. Particulars: RPMI 6410, 72 h, read-out: Activity.
Test [7] deals with L1210. Briefly: Antitumor activity against mouse L1210 cells allografted in mouse assessed as increase in life span of host.
In test [8] the test system is L1210. The experiment in a line: Growth inhibition of mouse L1210 cells assessed as viable cells at 10^-5 M after 72 hrs relative to control. Particulars: L1210, 72 h, read-out: Activity.

Consider `Nc1ncnc2c1ncn2C(=O)NCC(=O)OCc1ccccc1`, for which the viability at 100 µM in test [1] is 60%; in the test with L1210 [3], greater than 30%; in test [4], 80%. The inhibition of growth at 100 µM with L1210 [2] is no less than 70%.
The like results for `CC(OCc1ccccc1)C(NC(=O)n1cnc2c(N)ncnc21)C(=O)OCc1ccccc1` (configuration not stated) were, in that order, 60%, greater than 30%, 60% and no less than 70%.
As to `CC(C)(C)NC(=O)n1cnc2c(N)ncnc21`, the viability at 100 µM in test [1] is 60%; in the test with L1210 [3] it was greater than 30%; in test [4], 60%. Further, the inhibition of growth at 100 µM in the test with L1210 [2] is no less than 70%.
With `CNC(=O)n1cnc2c(N)ncnc21`, the viability at 10 µM in test [5] and in test [6] was 60% in each case. For the same compound, the viability at 100 µM (in test [1]; with L1210 [3]; in test [4]) was 30% in each case. Besides, in the test on L1210 [2], the inhibition of growth at 100 µM is no less than 70%. In addition, the result with L1210 [7] was inactive.
Turning to `Nc1ncnc2c1ncn2C(=O)N[C@@H](Cc1ccccc1)C(=O)O`, the viability at 100 µM was 30% in test [1], greater than 30% in the test on L1210 [3] and 80% in test [4]. Moreover, in the test on L1210 [2], the inhibition of growth at 100 µM was no less than 70%.
Take `O=C(Nc1ccc(Cl)cc1)Nc1ncnc2c1ncn2[C@@H]1O[C@H](CO)[C@@H](O)[C@H]1O`: the figures for the viability at 100 µM (in test [1]; in the test on L1210 [3]; in test [4]) were 30%, greater than 30% and 30%, respectively. Also, in the test with L1210 [7], the outcome was inactive.
Turning to `CCCCNC(=O)n1cnc2c(N)ncnc21`, the viability at 100 µM was 30% in test [1], greater than 30% in the test on L1210 [3] and 30% in test [4]. The inhibition of growth at 100 µM in the test on L1210 [2] was no less than 70%.
Take `Nc1ncnc2c1ncn2C(=O)NC1CCCCC1`: the values for the viability at 100 µM (in test [1]; in the test with L1210 [3]; in test [4]) were 30%, greater than 30% and 30%, respectively. Moreover, in the test with L1210 [2], the inhibition of growth at 100 µM is no less than 70%.
Consider `C=CCNC(=O)n1cnc2c(N)ncnc21`, for which the viability at 100 µM is 30% in test [1], greater than 30% in the test with L1210 [3] and 60% in test [4]. For the same compound, the inhibition of growth at 100 µM in the test with L1210 [2] is no less than 70%.
As for `O=C(Nc1cccc2ccccc12)Nc1ncnc2c1ncn2C(=O)Nc1cccc2ccccc12`, the viability at 100 µM in test [1] was 30%; with L1210 [3], greater than 30%; in test [4], 30%. Further, in the test on L1210 [7], the outcome was inactive.
On to `CNC(=O)Nc1ncnc2c1ncn2C(=O)NC`, for which the viability at 100 µM in test [1] is 90%; in the test with L1210 [3], 80%; in test [4] it was 80%.
With `CNC(=O)N(C)c1ncnc2c1ncn2C(=O)NC`, the viability at 100 µM is 30% in test [1], 30% in the test with L1210 [3] and 60% in test [4].
On to `CNC(=S)n1cnc2c(N)ncnc21`, for which the viability at 10 µM in test [5] is 30%; in test [6] it was 30%; in the test on L1210 [8], greater than 30%. Further, the inhibition of growth at 100 µM with L1210 [2] was no less than 70%. In addition, the outcome in the test with L1210 [7] was inactive.
Regarding `O=C(Nc1ccc(F)cc1)Nc1ncnc2[nH]cnc12`, the viability at 100 µM was determined as 90% in test [1], 30% with L1210 [3] and 90% in test [4].
